ChEMBL document CHEMBL5096187, “Efficient Synthesis and Bioevaluation of Novel Dual Tubulin/Histone Deacetylase 3 Inhibitors as Potential Anticancer Agents” (J Med Chem, 2021)

Experiments:
Histone deacetylase 1 = Histone deacetylase 1 (Homo sapiens, UniProt Q13547); experiment: Inhibition of full length recombinant human HDAC1 (1 to 482 residues) expressed in Baculovirus system using Ac-Leu-Gly-Lys (Ac)-AMC as substrate pretreated for 5 mins followed by substrate addition and measured after 30 mins
Chain of Histone deacetylase 1 (Q13547 whole entry, the tested form may be a part): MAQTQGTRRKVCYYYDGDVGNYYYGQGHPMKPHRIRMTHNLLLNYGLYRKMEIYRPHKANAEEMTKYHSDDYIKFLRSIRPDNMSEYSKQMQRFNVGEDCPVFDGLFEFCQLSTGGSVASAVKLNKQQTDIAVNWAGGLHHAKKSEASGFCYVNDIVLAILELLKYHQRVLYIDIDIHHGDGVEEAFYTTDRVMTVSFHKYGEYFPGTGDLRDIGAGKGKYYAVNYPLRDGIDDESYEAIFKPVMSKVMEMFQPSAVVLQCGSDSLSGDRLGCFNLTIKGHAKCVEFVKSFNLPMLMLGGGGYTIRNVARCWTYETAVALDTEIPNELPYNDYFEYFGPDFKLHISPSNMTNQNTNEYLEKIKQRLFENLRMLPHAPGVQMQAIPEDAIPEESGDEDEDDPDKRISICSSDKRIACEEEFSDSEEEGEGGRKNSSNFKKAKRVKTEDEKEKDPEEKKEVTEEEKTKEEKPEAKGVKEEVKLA

Tubulin (Sus scrofa) = Tubulin (Sus scrofa) (UniProt P02554+P02550); experiment: Inhibition of pig brain tubulin polymerization measured after 20 mins by spectrometric method; conditions: dose 0.8-25 µM, DDE = dose-dependent effect
Chain of Tubulin (Sus scrofa) (P02550 whole entry, looked up): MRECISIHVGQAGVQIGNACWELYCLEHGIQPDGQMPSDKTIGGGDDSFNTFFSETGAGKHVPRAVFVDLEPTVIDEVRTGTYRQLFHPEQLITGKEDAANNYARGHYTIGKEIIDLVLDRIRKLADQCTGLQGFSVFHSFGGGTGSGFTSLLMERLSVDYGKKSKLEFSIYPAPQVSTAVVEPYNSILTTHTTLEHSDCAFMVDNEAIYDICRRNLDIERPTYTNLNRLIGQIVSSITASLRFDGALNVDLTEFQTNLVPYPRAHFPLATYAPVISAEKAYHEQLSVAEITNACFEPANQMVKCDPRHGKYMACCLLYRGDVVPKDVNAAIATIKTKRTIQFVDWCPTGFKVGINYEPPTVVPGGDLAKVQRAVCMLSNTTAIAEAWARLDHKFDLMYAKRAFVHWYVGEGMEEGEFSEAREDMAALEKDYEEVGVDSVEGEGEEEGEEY
Chain of Tubulin (Sus scrofa) (P02554 whole entry, looked up): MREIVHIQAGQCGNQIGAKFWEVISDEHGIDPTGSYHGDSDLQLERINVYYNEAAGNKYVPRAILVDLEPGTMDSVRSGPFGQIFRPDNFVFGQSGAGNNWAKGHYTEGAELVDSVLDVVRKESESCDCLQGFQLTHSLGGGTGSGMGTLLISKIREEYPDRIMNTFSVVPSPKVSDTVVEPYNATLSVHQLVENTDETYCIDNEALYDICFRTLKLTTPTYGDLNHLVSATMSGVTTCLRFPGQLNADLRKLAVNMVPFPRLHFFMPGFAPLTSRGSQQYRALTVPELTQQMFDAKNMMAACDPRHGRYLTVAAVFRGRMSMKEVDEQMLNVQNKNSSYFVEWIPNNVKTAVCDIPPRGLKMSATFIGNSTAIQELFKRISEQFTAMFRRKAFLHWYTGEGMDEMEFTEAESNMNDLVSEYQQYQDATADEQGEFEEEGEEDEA
How it was run: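 Tubulin purified from pig brain microtubule protein (three assembly/disassembly cycles, then phosphocellulose chromatography). Tubulin mixed with compound in PEM buffer (100 mM PIPES, 1 mM MgCl₂, 1 mM EGTA) plus 1 mM GTP and 5% glycerol. Polymerization followed at 340 nm, 37 °C. Inhibition versus vehicle at 20 min; plateau absorbance used.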

B16-F10 [1] = experiment: Inhibition of cell migration in mouse B16-F10 cells assessed as reduction in wound area ratio measured at 100 nM incubated for 24 hrs by wound healing assay; assay type: functional; set-up: scale not given: the % may be the effect or the level left
How it was run: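 Confluent B16-F10 monolayers, seeded overnight, were scratched with a pipette tip and washed to remove debris. Cells were then treated, and phase-contrast images were taken at 0 and 24 h. Migration distance or wound area measured manually against DMSO control; n = 3.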

B16-F10 [2] = experiment: Inhibition of colony formation in mouse B16-F10 cells assessed as reduction in number of colonies incubated for 24 hrs; assay type: functional, cell-based; conditions: dose 25-100 nM, DDE = dose-dependent effect
How it was run: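 1000 B16-F10 cells seeded and cultured 24 h at 37 °C, then exposed to compound for 24 h. Medium was then replaced and cells grown 10–14 days. Colonies fixed with 4% paraformaldehyde for 30 min, stained with 0.1% crystal violet for 15 min, and counted; n = 3 versus DMSO.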

B16-F10 [3] = experiment: Induction of apoptosis in mouse B16-F10 cells assessed as viable cells at 100 nM incubated for 48 hrs by Annexin V-FITC/PI analysis (reference value: 98.3 %); assay type: functional; conditions: read-out: Activity
B16-F10 [4] = experiment: Induction of apoptosis in mouse B16-F10 cells assessed as early apoptotic cells at 100 nM incubated for 48 hrs by Annexin V-FITC/PI analysis (reference value: 1.68 %); assay type: functional
B16-F10 [5] = experiment: Antitumor activity against mouse B16-F10 cells allografted in C57BL/6 mouse assessed as tumor growth inhibition at 10 mg/kg, ip administered for 14 days; assay type: functional; conditions: B16-F10, 336 h, time 14 day, read-out: TGI
How it was run: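 C57BL/6 mice were inoculated subcutaneously with 3×10⁵ B16-F10 cells in PBS and randomized (n = 8). Drugs in ethanol/polyoxyethylene castor oil/saline (1.25:1.25:7.5) or vehicle alone were given i.p. once daily for 14 days. Mice were sacrificed at day 14 and tumors weighed; TGI(%) = [1 − Wt/Wv] × 100 using mean tumor weights.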

[6] = Hepatotoxicity in C57BL/6 mouse assessed as effect on ALT level in serum; assay type: toxicity
[7] = Hepatotoxicity in C57BL/6 mouse assessed as effect on total bilirubin level in serum; assay type: toxicity
[8] = Nephrotoxicity in C57BL/6 mouse assessed as effect on creatinine level in serum; assay type: toxicity; conditions: in vivo
[9] = Nephrotoxicity in C57BL/6 mouse assessed as effect on urea level in serum; assay type: toxicity; conditions: in vivo
[10] = Toxicity in C57BL/6 mouse allografted with mouse B16-F10 cells assessed as body weight loss at 10 mg/kg, ip administered for 14 days; conditions: in vivo, 336 h

Which IC50 (Histone deacetylase 1) does the source give for `COc1cc(C(=O)c2csc(-c3ccc(NC(=O)CCCC(=O)Nc4ccccc4N)cc3)n2)cc(OC)c1OC` here?
The IC50 was 9.04 µM.

What about the inhibition (Tubulin (Sus scrofa)) of the same compound?
Its inhibition is “Dde”.

What about the Activity (B16-F10 [1]) of the same compound?
The Activity was 7.18%.

And the Activity (B16-F10 [2])?
The Activity was “Dde”.

And the viability at 0.1 µM (B16-F10 [3])?
The viability at 0.1 µM was 31.6%.

What about the Activity (B16-F10 [4]) of the same compound?
Its Activity is 5.83%.

What about the inhibition in vivo at 10 mg/kg (B16-F10 [5]) of the same compound?
The inhibition in vivo at 10 mg/kg was 70%.

And the Activity [6]?
Its Activity is “Non-Toxic”.

What about the Activity [7] of the same compound?
Its Activity is “Non-Toxic”.

What about the Activity [8] of the same compound?
The Activity was “Non-Toxic”.

And the Activity [9]?
Its Activity is “Non-Toxic”.

What about the Activity [10] of the same compound?
Its Activity is “Non-Toxic”.
